ChEMBL document CHEMBL3351600, “Sulfur, selenium and tellurium pseudopeptides: synthesis and biological evaluation” (Bioorg Med Chem, 2014)

What was measured:
[1] = Growth inhibition of human PC3 cells after 48 hrs; assay type: functional; conditions: PC-3, 48 h
Summary of the method: (§1)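 NCI-60 human tumour cell line panel screen run at the US National Cancer Institute under its standard cytotoxicity protocol. It covers leukaemia, NSCLC, colon, CNS, melanoma, ovarian, renal, prostate and breast lines. An initial single-dose test was followed by five-dose testing with 48 h compound exposure.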

MCF7 [2] = assay: Growth inhibition of human MCF7 cells after 48 hrs; assay type: functional; conditions: MCF7, 48 h; summary of the method: as §1
[3] = Growth inhibition of human Hs 578T cells after 48 hrs; assay type: functional; summary of the method: as §1
[4] = Growth inhibition of human BT549 cells after 48 hrs; assay type: functional; conditions: BT-549, 48 h; summary of the method: as §1
[5] = Growth inhibition of human LOXIMVI cells after 48 hrs; assay type: functional; conditions: LOX IMVI; summary of the method: as §1
MCF7 [6] = assay: Cytotoxicity against human MCF7 cells assessed as cell viability after 24 hrs incubation by MTT assay; assay type: functional, cell-based; conditions: MCF7, 24 h
Summary of the method: (§2)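 Cell lines came from DSMZ; primary human fibroblasts served as non-cancer controls. Cells were grown in medium with 10% FCS, seeded at 50,000 cells/ml, and grown 2 days at 37 °C, 10% CO2. Serial dilutions were then added for 24 h. MTT (final 0.5 mg/ml) was added for 2 h. Formazan was pelleted, PBS-washed, dissolved in isopropanol/0.4% HCl and read at 590 nm. Two parallel experiments were run. IC50 was taken as the concentration giving 50% of untreated-control absorbance.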

[7] = Cytotoxicity against human fibroblasts assessed as cell viability after 24 hrs incubation by MTT assay; assay type: cell-based; conditions: Fibroblast; summary of the method: as §2
Saccharomyces cerevisiae = assay: Antimicrobial activity against Saccharomyces cerevisiae assessed as inhibition at 20 ug/6 mm disk after 1 to 2 days by agar diffusion assay; assay type: functional
Summary of the method: (§3)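 Standard agar diffusion: 6-mm paper disks loaded with 20 µg of compound were placed on inoculated plates. Inhibition-zone diameter (mm) was read after 1 and 2 days of growth.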

Mycolicibacterium phlei = assay: Antimicrobial activity against Mycobacterium phlei assessed as inhibition at 20 ug/6 mm disk after 1 to 2 days by agar diffusion assay; assay type: functional; summary of the method: as §3
Staphylococcus aureus = assay: Antimicrobial activity against Staphylococcus aureus assessed as inhibition at 20 ug/6 mm disk after 1 to 2 days by agar diffusion assay; assay type: functional; summary of the method: as §3
Klebsiella pneumoniae = assay: Antimicrobial activity against Klebsiella pneumoniae assessed as inhibition at 20 ug/6 mm disk after 1 to 2 days by agar diffusion assay; assay type: functional; summary of the method: as §3
Escherichia coli = assay: Antimicrobial activity against Escherichia coli tolC assessed as inhibition at 20 ug/6 mm disk after 1 to 2 days by agar diffusion assay; assay type: functional; summary of the method: as §3
[8] = Lipophilicity, log K of the compound by HPLC analysis
HL-60(TB) = assay: Growth inhibition of human HL-60(TB) cells after 48 hrs; assay type: functional; conditions: HL-60, 48 h; summary of the method: as §1
[9] = Growth inhibition of human MOLT4 cells after 48 hrs; assay type: functional; conditions: MOLT-4, 48 h; summary of the method: as §1
A549 = assay: Growth inhibition of human A549/ATCC cells after 48 hrs; assay type: functional; conditions: A549, 48 h; summary of the method: as §1
[10] = Growth inhibition of human HOP92 cells after 48 hrs; assay type: functional; conditions: HOP-92, 48 h; summary of the method: as §1
NCI-H23 = assay: Growth inhibition of human NCI-H23 cells after 48 hrs; assay type: functional; conditions: NCI-H23, 48 h; summary of the method: as §1
NCI-H522 = assay: Growth inhibition of human NCI-H522 cells after 48 hrs; assay type: functional; conditions: NCI-H522, 48 h; summary of the method: as §1
[11] = Growth inhibition of human HCT116 cells after 48 hrs; assay type: functional; conditions: HCT-116, 48 h; summary of the method: as §1
[12] = Growth inhibition of human SF539 cells after 48 hrs; assay type: functional; conditions: SF-539, 48 h; summary of the method: as §1
SNB-19 = assay: Growth inhibition of human SNB19 cells after 48 hrs; assay type: functional; conditions: SNB-19, 48 h
Summary of the method: (§4)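 Run by the NCI 58-cell-line screen under its standard cytotoxicity protocol. Compounds were first tested at a single dose, then at five doses. Cells were exposed to compound for 48 h.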

SNB-75 = assay: Growth inhibition of human SNB75 cells after 48 hrs; assay type: functional; conditions: SNB-75, 48 h; summary of the method: as §4
U-251 = assay: Growth inhibition of human U251 cells after 48 hrs; assay type: functional; conditions: U-251, 48 h; summary of the method: as §4
SK-MEL-28 = assay: Growth inhibition of human SK-MEL-28 cells after 48 hrs; assay type: functional; conditions: SK-MEL-28, 48 h; summary of the method: as §1
SK-MEL-5 = assay: Growth inhibition of human SK-MEL-5 cells after 48 hrs; assay type: functional; conditions: SK-MEL-5, 48 h; summary of the method: as §4
[13] = Growth inhibition of human UACC257 cells after 48 hrs; assay type: functional; conditions: UACC-257, 48 h; summary of the method: as §4
[14] = Growth inhibition of human UACC62 cells after 48 hrs; assay type: functional; conditions: UACC-62, 48 h; summary of the method: as §4
IGROV-1 = assay: Growth inhibition of human IGROV1 cells after 48 hrs; assay type: functional; conditions: IGROV-1, 48 h; summary of the method: as §1
[15] = Growth inhibition of human OVCAR4 cells after 48 hrs; assay type: functional; conditions: OVCAR-4, 48 h; summary of the method: as §1
[16] = Growth inhibition of human OVCAR8 cells after 48 hrs; assay type: functional; conditions: OVCAR-8, 48 h; summary of the method: as §1
786-0 = assay: Growth inhibition of human 786-0 cells after 48 hrs; assay type: functional; conditions: 786-0, 48 h; summary of the method: as §1
A498 = assay: Growth inhibition of human A498 cells after 48 hrs; assay type: functional; conditions: A498, 48 h; summary of the method: as §1
[17] = read-out: pLC50 (the source's name) (converted)

CC1=C(SCCC(=O)OCC(=O)NCCC[Te]c2ccccc2)C(=O)c2ccccc2C1=O
GI50 [1]: 2.4 µM | LC50 [1]: 42.7 µM | TGI ([1]; read-out: pTGI (converted)): 12 µM | GI50 (MCF7 [2]): 2.95 µM | LC50 (concentration killing 50% of cells) (MCF7 [2]): 57.5 µM | TGI (MCF7 [2]; read-out: pTGI (converted)): 12.3 µM | GI50 [3]: 2.82 µM | LC50 [3]: > 100 µM | TGI ([3]; read-out: pTGI (converted)): > 100 µM | GI50 [4]: 1.66 µM | LC50 (concentration killing 50% of cells) [4]: 9.77 µM | TGI ([4]; read-out: pTGI (converted)): 4.07 µM | GI50 [5]: 2.14 µM | LC50 [5]: 75.9 µM | TGI ([5]; read-out: pTGI (converted)): 5.37 µM | IC50 (MCF7 [6]): 12 µM | IC50 [7]: 13 µM | diameter of the inhibition zone (DIZ) (Saccharomyces cerevisiae): 0 mm | diameter of the inhibition zone (DIZ) (Mycolicibacterium phlei): 16 mm | diameter of the inhibition zone (DIZ) (Staphylococcus aureus): 13 mm | diameter of the inhibition zone (DIZ) (Klebsiella pneumoniae): 13 mm | diameter of the inhibition zone (DIZ) (Escherichia coli): 11 mm | log K [8]: -0.56 | GI50 (HL-60(TB)): 2.57 µM | CC50 (HL-60(TB); [17]): > 100 µM | TGI (HL-60(TB); read-out: pTGI (converted)): 7.24 µM | GI50 [9]: 3.16 µM | CC50 [9, 17]: > 100 µM | TGI ([9]; read-out: pTGI (converted)): 9.77 µM | GI50 (A549): 1.29 µM | CC50 (A549; [17]): > 100 µM | TGI (A549; read-out: pTGI (converted)): 3.63 µM | GI50 [10]: 1.58 µM | CC50 [10, 17]: 19.5 µM | TGI ([10]; read-out: pTGI (converted)): 4.9 µM | GI50 (NCI-H23): 2.29 µM | CC50 (NCI-H23; [17]): 44.7 µM | TGI (NCI-H23; read-out: pTGI (converted)): 7.41 µM | GI50 (NCI-H522): 2.51 µM | CC50 (NCI-H522; [17]): 47.9 µM | TGI (NCI-H522; read-out: pTGI (converted)): 10.2 µM | GI50 [11]: 1.66 µM | CC50 [11, 17]: 11.5 µM | TGI ([11]; read-out: pTGI (converted)): 4.17 µM | GI50 [12]: 2.09 µM | CC50 [12, 17]: 27.5 µM | TGI ([12]; read-out: pTGI (converted)): 6.61 µM | GI50 (SNB-19): 2.63 µM | CC50 (SNB-19; [17]): 42.7 µM | TGI (SNB-19; read-out: pTGI (converted)): 10.2 µM | GI50 (SNB-75): 1.48 µM | CC50 (SNB-75; [17]): 24.5 µM | TGI (SNB-75; read-out: pTGI (converted)): 5.89 µM | GI50 (U-251): 3.16 µM | CC50 (U-251; [17]): 45.7 µM | TGI (U-251; read-out: pTGI (converted)): 11.5 µM | GI50 (SK-MEL-28): 2.29 µM | CC50 (SK-MEL-28; [17]): 17.8 µM | TGI (SK-MEL-28; read-out: pTGI (converted)): 5.5 µM | GI50 (SK-MEL-5): 1.29 µM | CC50 (SK-MEL-5; [17]): 5.25 µM | TGI (SK-MEL-5; read-out: pTGI (converted)): 2.63 µM | GI50 [13]: 2.75 µM | CC50 [13, 17]: 32.4 µM | TGI ([13]; read-out: pTGI (converted)): 7.94 µM | GI50 [14]: 1.86 µM | CC50 [14, 17]: 13.5 µM | TGI ([14]; read-out: pTGI (converted)): 4.57 µM | GI50 (IGROV-1): 2.14 µM | CC50 (IGROV-1; [17]): 35.5 µM | TGI (IGROV-1; read-out: pTGI (converted)): 6.46 µM | GI50 [15]: 2.14 µM | LC50 [15]: 29.5 µM | TGI ([15]; read-out: pTGI (converted)): 7.41 µM | GI50 [16]: 2.75 µM | LC50 [16]: 51.3 µM | TGI ([16]; read-out: pTGI (converted)): 11.5 µM | GI50 (786-0): 2.69 µM | LC50 (786-0): 29.5 µM | TGI (786-0; read-out: pTGI (converted)): 8.32 µM | GI50 (A498): 2 µM | LC50 (A498): 30.2 µM | TGI (A498; read-out: pTGI (converted)): 7.41 µM
